# Results filed as inconclusive are left out. The source made the active and inactive calls.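 The calls were made as follows: active = viability below 80% at one or more tested concentrations; inconclusive = replicate runs disagree on the 80% viability cutoff; inactive = viability above 80% at every tested concentration.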
# How the values were obtained:
# [1] = Vero E6 cell cytotoxicity, dose response, cytotoxicity control for P. falciparum PFM1AAP inhibitor project, M1 aminopeptidase campaign (AID 588717); conditions: Vero E6 viability, CellTiter-Glo luminescence, 72 h; at 50 µM (top of the series)
# How it was run: (§1)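 System: Vero E6 cells / Quantity: 3000 cells/well / Medium: E-MEM plus 10% FBS / Dosing: compound series of 10 points in 2-fold steps / Schedule: 72 h compound exposure at 37 °C, 5% CO2 / Technique: CellTiter-Glo luminescence / Read-out: % viability vs vehicle, CC50 from curve fit / Controls: DMSO vehicle wells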
# [2] = test system: Vero E6 viability, CellTiter-Glo luminescence, 72 h; assay: as above
# How it was run: as §1
Compound,viability [1],CC50 [2] [µM]
COc1cccc(-c2ccc(S(=O)(=O)N3CCC(C(=O)NCc4ccc5c(c4)OCO5)CC3)s2)c1,83.4% (inactive),
CC[C@H](C)[C@H](NS(=O)(=O)c1cccs1)C(=O)NCc1ccc(F)cc1,95.5% (inactive),
CC[C@H](C)[C@H](NS(=O)(=O)c1ccc(Br)s1)C(=O)O,104% (inactive),
CC[C@H](C)[C@H](NS(=O)(=O)c1ccc(Br)s1)C(=O)NCc1ccc(C(F)(F)F)cc1,,28.7
COc1ccc(-c2ccc(S(=O)(=O)N3CCC(C(=O)NCc4ccc5c(c4)OCO5)CC3)s2)cc1,84.2% (inactive),
CC[C@H](C)[C@H](NC(=O)c1ccc([N+](=O)[O-])cc1)C(=O)NCc1ccc(C(F)(F)F)cc1,92.2% (inactive),
CC[C@H](C)[C@H](NC(=O)c1ccc([N+](=O)[O-])cc1)C(=O)NCc1ccccc1,88.9% (inactive),
CC[C@H](C)[C@H](NS(=O)(=O)c1ccc(Br)s1)C(=O)NCc1ccc(F)cc1,97% (inactive),
